According to ChEMBL document CHEMBL1681781, “Structure based design and syntheses of amino-1H-pyrazole amide derivatives as selective Raf kinase inhibitors in melanoma cells” (Bioorg Med Chem, 2011):
pIC50: −log10 of the molar value.

What was measured:
[1] = target: T1, Ribosomal protein S6 kinase beta-1 (Homo sapiens, UniProt P23443); assay: inhibition of p70S6K at 10 uM
[2] = Antiproliferative activity against human A375P cells assessed as growth inhibition after 24 hrs by MTT assay; assay type: functional
Summary of the method: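 A375P cells kept in DMEM with 10% FBS and 1% penicillin/streptomycin at 37 °C under 5% CO2. Cells lifted with 0.05% trypsin–0.02% EDTA, seeded at 5 × 10^3 cells/well and left 24 h before dosing. Test compounds given as a 3-fold serial dilution over 12 points. Viability read by MTT reduction, absorbance at 590 nm.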

HS27 = assay: Antiproliferative activity against human HS27 cells assessed as growth inhibition after 24 hrs by MTT assay; assay type: functional; conditions: HS27, 24 h
[3] = system: RAC-alpha serine/threonine-protein kinase (Homo sapiens), P31749 [S473D]; assay: Inhibition of AKT1 PH S473D mutant at 10 uM
[4] = target: Aurora kinase A (Homo sapiens) (UniProt O14965); assay: Inhibition of Aurora A kinase at 10 uM
[5] = system: Serine/threonine-protein kinase B-raf (Homo sapiens), P15056 [V600E]; assay: Inhibition of b-Raf V599E mutant at 10 uM
[6] = target: Cyclin-dependent kinase 1/cyclin B (Homo sapiens) (UniProt P06493+P14635+Q8WWL7+O95067); assay: Inhibition of CDK1/cyclin B at 10 uM; assay type: protein-complex assay
[7] = target: Cyclin-dependent kinase 2/cyclin E (Homo sapiens) (UniProt P24864+P24941+O96020); assay: Inhibition of CDK2/cyclin E at 10 uM; assay type: protein-complex assay
[8] = target: T2, Mitogen-activated protein kinase 1 (Homo sapiens, UniProt P28482); assay: Inhibition of ERK2 at 10 uM
[9] = target: Focal adhesion kinase 1 (Homo sapiens) (UniProt Q05397); assay: Inhibition of FAK at 10 uM
[10] = target: T3, Glycogen synthase kinase-3 beta (Homo sapiens, UniProt P49841); assay: inhibition of GSK3-beta at 10 uM
[11] = target: Insulin-like growth factor 1 receptor (Homo sapiens) (UniProt P08069); assay: inhibition of IGF-1R at 10 uM
[12] = target: Tyrosine-protein kinase JAK3 (Homo sapiens) (UniProt P52333); assay: inhibition of JAK3 at 10 uM
[13] = target: T4, Vascular endothelial growth factor receptor 2 (Homo sapiens, UniProt P35968); assay: inhibition of KDR at 10 uM
[14] = target: T5, Dual specificity mitogen-activated protein kinase kinase 1 (Homo sapiens, UniProt Q02750); assay: inhibition of MEK1 at 10 uM
[15] = target: Serine/threonine-protein kinase mTOR (Homo sapiens, UniProt P42345); assay: inhibition of mTOR at 10 uM
[16] = inhibition of PKA at 10 uM
[17] = target: T6, Serine/threonine-protein kinase PLK1 (Homo sapiens, UniProt P53350); assay: inhibition of PLK1 at 10 uM
[18] = target: RAF proto-oncogene serine/threonine-protein kinase (Homo sapiens, UniProt P04049); assay: inhibition of RAF1 assessed as [33P]gamma-ATP incorporation into substrate at 10 uM after 40 mins by scintillation counting
[19] = target: T7, Macrophage-stimulating protein receptor (Homo sapiens, UniProt Q04912); assay: inhibition of RON at 10 uM
[20] = target: T8, Proto-oncogene tyrosine-protein kinase ROS (Homo sapiens, UniProt P08922); assay: inhibition of ROS at 10 uM
[21] = target: T9, Tyrosine-protein kinase SYK (Homo sapiens, UniProt P43405); assay: inhibition of SYK at 10 uM
[22] = target: T10, BDNF/NT-3 growth factors receptor (Homo sapiens, UniProt Q16620); assay: inhibition of TRKB at 10 uM
Aurora kinase A = Aurora kinase A (Homo sapiens, UniProt O14965); assay: Inhibition of Aurora A kinase
[23] = target: T11, Hepatocyte growth factor receptor (Homo sapiens, UniProt P08581); assay: Inhibition of c-MET
[24] = target: T12, Proto-oncogene tyrosine-protein kinase Src (Homo sapiens, UniProt P12931); assay: Inhibition of c-Src
[25] = target: Cyclin-dependent kinase 1/cyclin B (Homo sapiens, UniProt P06493); assay: Inhibition of CDK1/cyclin B; assay type: protein-complex assay
[26] = target: Cyclin-dependent kinase 2/cyclin E (Homo sapiens, UniProt P24941); assay: Inhibition of CDK2/cyclin E; assay type: protein-complex assay
[27] = target: T2, Mitogen-activated protein kinase 1; assay: Inhibition of ERK2
[28] = target: Receptor-type tyrosine-protein kinase FLT3 (Homo sapiens, UniProt P36888); assay: inhibition of FLT3
[29] = target: T13, Fibroblast growth factor receptor 3 (Homo sapiens, UniProt P22607); assay: inhibition of FGFR3
[30] = target: T3, Glycogen synthase kinase-3 beta; assay: inhibition of GSK3-beta
[31] = target: T4, Vascular endothelial growth factor receptor 2; assay: inhibition of KDR
[32] = target: T5, Dual specificity mitogen-activated protein kinase kinase 1; assay: inhibition of MEK1
[33] = target: T1, Ribosomal protein S6 kinase beta-1; assay: inhibition of p70S6K
[34] = inhibition of PKA
[35] = target: T6, Serine/threonine-protein kinase PLK1; assay: inhibition of PLK1
[36] = target: T7, Macrophage-stimulating protein receptor; assay: inhibition of RON
[37] = target: T8, Proto-oncogene tyrosine-protein kinase ROS; assay: inhibition of ROS
[38] = target: T9, Tyrosine-protein kinase SYK; assay: inhibition of SYK
[39] = target: T10, BDNF/NT-3 growth factors receptor; assay: inhibition of TRKB
[40] = target: T14, Mitogen-activated protein kinase 10 (Homo sapiens, UniProt P53779); assay: inhibition of JNK3
[41] = target: T15, Mitogen-activated protein kinase 8 (Homo sapiens, UniProt P45983); assay: inhibition of JNK1a1 at 10 uM
[42] = target: T15, Mitogen-activated protein kinase 8; assay: inhibition of JNK1a1; conditions: concentration not given here
[43] = target: ALK tyrosine kinase receptor (Homo sapiens) (UniProt Q9UM73); conditions: 10 uM
[44] = target: T11, Hepatocyte growth factor receptor; conditions: 10 uM
[45] = target: T12, Proto-oncogene tyrosine-protein kinase Src; conditions: 10 uM
[46] = target: T13, Fibroblast growth factor receptor 3; conditions: 10 uM
[47] = target: Receptor-type tyrosine-protein kinase FLT3 (Homo sapiens) (UniProt P36888); conditions: 10 uM
[48] = target: T14, Mitogen-activated protein kinase 10; conditions: 10 uM

T5 sequence (Q02750 whole entry): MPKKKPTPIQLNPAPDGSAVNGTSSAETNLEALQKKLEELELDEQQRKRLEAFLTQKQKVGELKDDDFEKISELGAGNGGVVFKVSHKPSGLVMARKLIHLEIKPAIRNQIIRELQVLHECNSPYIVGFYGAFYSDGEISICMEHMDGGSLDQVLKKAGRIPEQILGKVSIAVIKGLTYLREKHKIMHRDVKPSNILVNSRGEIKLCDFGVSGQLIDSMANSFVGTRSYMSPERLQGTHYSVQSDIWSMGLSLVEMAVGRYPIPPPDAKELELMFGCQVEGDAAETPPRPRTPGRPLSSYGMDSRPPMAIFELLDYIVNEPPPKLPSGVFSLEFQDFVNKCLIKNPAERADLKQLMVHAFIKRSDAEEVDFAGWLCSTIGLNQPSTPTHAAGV
T8 sequence (P08922 whole entry): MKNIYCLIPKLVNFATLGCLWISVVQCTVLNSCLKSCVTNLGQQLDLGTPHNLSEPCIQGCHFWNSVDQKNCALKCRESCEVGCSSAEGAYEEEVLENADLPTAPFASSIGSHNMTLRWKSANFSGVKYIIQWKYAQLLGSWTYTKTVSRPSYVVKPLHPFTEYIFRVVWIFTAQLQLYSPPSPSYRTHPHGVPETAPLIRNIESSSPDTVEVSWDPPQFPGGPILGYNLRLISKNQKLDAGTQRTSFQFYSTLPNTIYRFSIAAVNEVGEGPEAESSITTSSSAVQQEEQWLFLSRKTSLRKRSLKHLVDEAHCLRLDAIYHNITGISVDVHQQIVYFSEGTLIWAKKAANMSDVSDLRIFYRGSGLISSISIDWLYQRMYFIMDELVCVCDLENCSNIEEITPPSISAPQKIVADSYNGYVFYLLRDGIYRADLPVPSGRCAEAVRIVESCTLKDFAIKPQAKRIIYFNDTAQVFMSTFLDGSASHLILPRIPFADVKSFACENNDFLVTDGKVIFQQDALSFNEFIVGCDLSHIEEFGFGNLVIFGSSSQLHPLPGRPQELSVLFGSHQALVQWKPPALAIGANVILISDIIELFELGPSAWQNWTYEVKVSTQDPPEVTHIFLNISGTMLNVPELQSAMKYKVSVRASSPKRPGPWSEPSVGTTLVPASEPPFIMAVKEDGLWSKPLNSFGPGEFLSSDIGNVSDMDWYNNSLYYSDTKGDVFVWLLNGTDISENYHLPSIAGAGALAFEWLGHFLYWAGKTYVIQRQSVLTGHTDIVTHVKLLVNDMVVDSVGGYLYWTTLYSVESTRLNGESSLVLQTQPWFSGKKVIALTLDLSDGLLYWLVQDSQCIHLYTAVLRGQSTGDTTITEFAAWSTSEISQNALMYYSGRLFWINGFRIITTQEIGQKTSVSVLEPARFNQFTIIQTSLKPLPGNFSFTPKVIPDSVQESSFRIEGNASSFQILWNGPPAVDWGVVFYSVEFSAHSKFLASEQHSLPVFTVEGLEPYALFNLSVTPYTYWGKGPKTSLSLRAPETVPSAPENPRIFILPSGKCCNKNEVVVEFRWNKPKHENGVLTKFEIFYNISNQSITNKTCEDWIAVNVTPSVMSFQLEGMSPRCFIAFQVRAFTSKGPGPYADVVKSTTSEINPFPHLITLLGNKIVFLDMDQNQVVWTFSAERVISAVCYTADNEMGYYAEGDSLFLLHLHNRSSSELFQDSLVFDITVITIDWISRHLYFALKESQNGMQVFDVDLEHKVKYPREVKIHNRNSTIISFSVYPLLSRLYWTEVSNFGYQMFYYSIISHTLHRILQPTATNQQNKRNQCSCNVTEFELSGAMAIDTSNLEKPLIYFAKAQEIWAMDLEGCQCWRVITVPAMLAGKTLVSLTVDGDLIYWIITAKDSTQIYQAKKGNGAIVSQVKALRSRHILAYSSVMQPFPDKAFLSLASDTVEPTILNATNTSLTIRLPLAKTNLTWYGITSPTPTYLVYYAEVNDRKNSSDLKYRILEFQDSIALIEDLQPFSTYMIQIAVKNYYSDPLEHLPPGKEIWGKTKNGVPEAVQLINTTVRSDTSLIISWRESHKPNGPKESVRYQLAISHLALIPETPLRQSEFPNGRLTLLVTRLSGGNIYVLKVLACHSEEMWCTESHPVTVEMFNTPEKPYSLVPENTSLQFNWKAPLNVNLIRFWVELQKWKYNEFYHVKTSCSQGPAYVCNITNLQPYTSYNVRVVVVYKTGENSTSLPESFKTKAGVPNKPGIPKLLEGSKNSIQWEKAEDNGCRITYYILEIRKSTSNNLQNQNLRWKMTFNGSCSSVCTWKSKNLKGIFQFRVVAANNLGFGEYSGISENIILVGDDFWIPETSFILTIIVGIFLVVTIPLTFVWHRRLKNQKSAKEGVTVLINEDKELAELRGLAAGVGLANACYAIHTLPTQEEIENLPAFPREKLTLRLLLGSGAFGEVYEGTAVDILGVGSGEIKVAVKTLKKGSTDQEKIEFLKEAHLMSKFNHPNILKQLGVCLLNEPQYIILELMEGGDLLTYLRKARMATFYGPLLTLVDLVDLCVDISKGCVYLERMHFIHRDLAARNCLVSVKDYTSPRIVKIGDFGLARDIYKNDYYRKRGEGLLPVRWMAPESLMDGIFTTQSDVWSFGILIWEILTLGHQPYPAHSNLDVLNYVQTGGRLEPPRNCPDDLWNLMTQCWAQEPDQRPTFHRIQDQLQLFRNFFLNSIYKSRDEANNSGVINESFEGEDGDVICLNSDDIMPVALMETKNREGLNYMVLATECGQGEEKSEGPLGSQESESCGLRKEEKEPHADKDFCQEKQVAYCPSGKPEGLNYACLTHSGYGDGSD
T15 sequence (P45983 whole entry): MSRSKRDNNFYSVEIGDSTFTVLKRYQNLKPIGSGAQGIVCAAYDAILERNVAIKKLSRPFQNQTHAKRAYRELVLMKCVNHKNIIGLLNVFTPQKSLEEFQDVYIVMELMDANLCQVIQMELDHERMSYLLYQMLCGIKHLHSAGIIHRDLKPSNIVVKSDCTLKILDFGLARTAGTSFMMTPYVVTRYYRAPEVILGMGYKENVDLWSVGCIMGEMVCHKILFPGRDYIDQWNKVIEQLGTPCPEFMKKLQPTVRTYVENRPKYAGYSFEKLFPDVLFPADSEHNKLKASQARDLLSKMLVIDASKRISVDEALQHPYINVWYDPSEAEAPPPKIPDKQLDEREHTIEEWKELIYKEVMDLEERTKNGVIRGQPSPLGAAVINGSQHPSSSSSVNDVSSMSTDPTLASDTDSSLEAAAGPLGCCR
T4 sequence (P35968 whole entry): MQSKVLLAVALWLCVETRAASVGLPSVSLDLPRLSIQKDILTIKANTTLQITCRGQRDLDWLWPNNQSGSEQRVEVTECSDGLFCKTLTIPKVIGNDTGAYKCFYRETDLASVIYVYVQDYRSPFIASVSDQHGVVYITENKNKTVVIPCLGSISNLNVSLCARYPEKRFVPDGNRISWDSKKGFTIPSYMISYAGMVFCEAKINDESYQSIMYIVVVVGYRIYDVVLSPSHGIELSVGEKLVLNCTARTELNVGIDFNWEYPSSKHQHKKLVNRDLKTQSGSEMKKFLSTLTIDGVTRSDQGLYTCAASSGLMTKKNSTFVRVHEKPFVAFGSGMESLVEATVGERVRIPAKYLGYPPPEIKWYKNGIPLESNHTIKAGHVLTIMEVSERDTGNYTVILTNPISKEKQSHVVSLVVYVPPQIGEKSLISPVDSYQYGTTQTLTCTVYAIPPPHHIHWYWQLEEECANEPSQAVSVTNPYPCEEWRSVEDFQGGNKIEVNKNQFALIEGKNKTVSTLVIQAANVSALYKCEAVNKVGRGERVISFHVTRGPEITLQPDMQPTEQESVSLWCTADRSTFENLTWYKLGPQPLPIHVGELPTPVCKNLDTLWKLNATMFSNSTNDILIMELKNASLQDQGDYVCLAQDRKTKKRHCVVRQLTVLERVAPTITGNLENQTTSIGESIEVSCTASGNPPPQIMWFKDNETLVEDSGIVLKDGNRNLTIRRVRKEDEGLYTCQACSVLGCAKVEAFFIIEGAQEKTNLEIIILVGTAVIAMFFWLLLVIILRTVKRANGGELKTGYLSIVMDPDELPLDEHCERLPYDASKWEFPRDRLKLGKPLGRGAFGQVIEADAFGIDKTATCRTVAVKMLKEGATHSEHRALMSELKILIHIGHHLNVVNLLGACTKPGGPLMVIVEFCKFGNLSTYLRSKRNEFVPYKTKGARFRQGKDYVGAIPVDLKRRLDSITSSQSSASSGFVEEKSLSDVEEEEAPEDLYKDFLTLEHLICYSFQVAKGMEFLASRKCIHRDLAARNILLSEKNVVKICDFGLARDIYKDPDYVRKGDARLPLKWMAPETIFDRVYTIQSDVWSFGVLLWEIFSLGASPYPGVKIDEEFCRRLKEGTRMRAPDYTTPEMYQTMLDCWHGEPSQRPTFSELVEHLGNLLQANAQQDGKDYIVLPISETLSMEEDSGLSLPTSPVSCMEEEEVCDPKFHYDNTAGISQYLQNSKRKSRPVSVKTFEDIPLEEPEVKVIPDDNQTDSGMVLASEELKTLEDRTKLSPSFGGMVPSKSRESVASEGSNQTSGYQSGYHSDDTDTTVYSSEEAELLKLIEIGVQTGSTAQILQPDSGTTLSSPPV
T2 sequence (P28482 whole entry): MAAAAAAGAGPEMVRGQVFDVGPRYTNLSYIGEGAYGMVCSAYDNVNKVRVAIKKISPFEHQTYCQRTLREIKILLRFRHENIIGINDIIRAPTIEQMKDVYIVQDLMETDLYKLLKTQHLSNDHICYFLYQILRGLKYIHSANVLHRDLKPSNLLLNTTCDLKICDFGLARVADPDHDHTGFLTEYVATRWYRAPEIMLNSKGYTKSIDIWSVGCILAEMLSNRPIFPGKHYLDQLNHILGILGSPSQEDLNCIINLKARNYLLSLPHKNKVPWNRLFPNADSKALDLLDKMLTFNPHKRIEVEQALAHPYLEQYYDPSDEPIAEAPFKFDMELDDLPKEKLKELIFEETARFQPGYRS

inhibition [1]: 0%
inhibition [3]: 3.7%
inhibition [4]: 0%
inhibition [5]: 97%
inhibition [6]: 0%
inhibition [7]: 0%
inhibition [8]: 0%
inhibition [9]: 1.5%
inhibition [10]: 1.4%
inhibition [11]: 0.7%
inhibition [12]: 0%
inhibition [13]: 0%
inhibition [14]: 0%
inhibition [15]: 1.2%
inhibition [16]: 0%
inhibition [17]: 6.3%
inhibition [18]: 100%
inhibition [19]: 0%
inhibition [20]: 0%
inhibition [21]: 0%
inhibition [22]: 6.6%
pIC50 (Aurora kinase A): > 9.00
pIC50 [23]: 6.71
pIC50 [24]: 8.32
pIC50 [25]: 8.49
pIC50 [26]: 8.67
pIC50 [27]: 4.94
pIC50 [28]: > 9.00
pIC50 [29]: 7.67
pIC50 [30]: 8.56
pIC50 [31]: 8.03
pIC50 [32]: 7.74
pIC50 [33]: > 9.00
pIC50 [34]: > 9.00
pIC50 [35]: 6.78
pIC50 [36]: 6.56
pIC50 [37]: > 9.00
pIC50 [38]: > 9.00
pIC50 [39]: > 9.00
pIC50 [40]: < 4.70
pIC50 [41]: 5.80
inhibition [42]: 7.1%
inhibition [43]: 7.7%
inhibition [44]: 13%
inhibition [45]: 16%
inhibition [46]: 0.1%
inhibition [47]: 13%
inhibition [48]: 13%
Structure (SMILES): COc1ccc(Cn2ncc(NC(=O)c3cc(NC(=O)Nc4ccc(Cl)c(C(F)(F)F)c4)ccc3C)c2N)cc1
GI50 [2]: 270 nM
GI50 (HS27): > 30000 nM
